For one series, the system named is M1-M5. The series can be described thus: Lead Profile screen at Ricerca, orthosteric binding.
In the next series the test system is TREx293-hM1 cells. The series can be described thus: APP processing: M1-stimulated APPsα release, Western blot. The series is classed as cell-based, human. The following applies: for APPsα release, in combination with low dose CCh: 2 μM with 100 nM CCh. In outline: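 Stable human M1-overexpressing TREx293 cells, plated 2 days before use, were pretreated 15 min with 2 μM test compound or DMSO. Carbachol (100 nM or 10 μM) was then added, and medium was conditioned 1 h at 37°C. Endogenous APPsα in conditioned medium was detected by Western blot.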
On the technique in general: Immunoblotting shows a protein as a band on a membrane.

The subject of series [1] is biogenic amines (D2, H-HT2B, etc…). In words: Lead Profile screen at Ricerca, radioligand binding.
Series [2] addresses T1, M1 (Rattus norvegicus, UniProt P08482).
T1 sequence (P08482 1-460): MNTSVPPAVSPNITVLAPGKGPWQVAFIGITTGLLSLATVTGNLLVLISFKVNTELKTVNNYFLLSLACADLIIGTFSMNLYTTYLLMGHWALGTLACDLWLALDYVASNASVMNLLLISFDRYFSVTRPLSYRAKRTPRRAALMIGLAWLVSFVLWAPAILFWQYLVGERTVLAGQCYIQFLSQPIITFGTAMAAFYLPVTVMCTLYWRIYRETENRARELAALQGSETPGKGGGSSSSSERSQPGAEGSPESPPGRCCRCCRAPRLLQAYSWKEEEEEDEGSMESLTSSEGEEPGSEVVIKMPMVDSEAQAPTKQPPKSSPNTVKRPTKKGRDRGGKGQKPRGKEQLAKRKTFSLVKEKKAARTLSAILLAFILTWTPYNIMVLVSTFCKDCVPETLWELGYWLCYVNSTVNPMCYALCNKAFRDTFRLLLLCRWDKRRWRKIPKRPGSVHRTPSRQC
In words: real-time cell-based calcium-mobilization assay, M1 PAM.

The test system of a further series is M2-M5. In words: counter-screening against M2-M5. Type of series: cell-based. Particulars: read-out: M2-M5 EC50; selectivity counter-screen. Background: A counterscreen serves to expose hits that act by an unwanted route or on another target.
Series [3] has as its target T1, M1. Particulars: cited from earlier work.
For series [4] the following is noted: cited from earlier work.
A short description of the next series: solubility. Type of series: physicochemical.

Consider seven compounds from paper PMC3082000 (Bioorganic & medicinal chemistry letters, 2010).

The EC50 is the concentration needed to bring the measured effect to its halfway point.

In the case of `Cc1cc(NC(=O)CS(=O)(=O)c2cn(Cc3cc(Br)ccc3F)c3ccccc23)no1` [15j, 2-((1-(5-bromo-2-fluorobenzyl)-1H-indol-3-yl)sulfonyl)-N-(5-methylisoxazol-3-yl)acetamide], the “orthosteric binding at M1-M5” value with M1-M5 is given as “no orthosteric binding”. The “APPsα release, in combination with low dose CCh” value with TREx293-hM1 cells (TREx293-hM1 cells, listed as ML169) is “potentiates the CCh-mediated non-amyloidogenic APPsα release to the same degree as 10 μM CCh”; with TREx293-hM1 cells (TREx293-hM1 cells, listed as VU04505652), “potentiates the CCh-mediated non-amyloidogenic APPsα release”. In the series with TREx293-hM1 cells (2 μM, TREx293-hM1 cells), the “APPsα release, compound alone” value was “no effect”. Further, the “selectivity versus the biogenic amines” value in series [1] is reported as “selective”. Also, the improvement in potency at M1 [2] (relative to the non-fluorinated bromine analog) was about 3 fold. Moreover, the EC50 in the series on M2-M5 was over 30 µM.
Regarding `C[N+](C)(C)CCOC(N)=O` [carbachol, reference compound], the entries for the “soluble APP (APPsα)” value in the series on TREx293-hM1 cells (100 nM) and in the series on TREx293-hM1 cells (10 μM) were “modest increase” and “significant increase”, respectively.
Regarding `Cc1cc(NC(=O)CS(=O)(=O)c2cn(Cc3ccccc3Cl)c3ccccc23)no1` [compound 7], the EC50 in the series on M2-M5 is over 30 µM.
As for `Cn1cc(-c2ccc(CN3C(=O)C(=O)c4ccccc43)c(F)c2)cn1` [compound 3], the “efficacy (% ACh Max)” value at M1 [3] is recorded as 60 % ACh Max. Besides, the brainAUC/plasmaAUC in series [4] was about 0.1.
On to `CCC(C)n1cc(-c2cccc(Cn3cc(S(=O)(=O)CC(=O)Nc4cc(C)on4)c4ccccc43)c2)cn1` (stereo not drawn) [14c], for which, at M1 [2] (average of at least three independent determinations), the “M1 EC50” value is “inactive”.
Consider `Cc1cc(NC(=O)CS(=O)(=O)c2cn(Cc3cccc(-c4cn[nH]c4)c3)c3cc(F)cc(F)c23)no1` [15e], for which the EC50 in the series on M2-M5 is over 30 µM.
As to `Cc1cc(NC(=O)CS(=O)(=O)c2cn(Cc3cccc(Br)c3)c3ccccc23)no1` [13g], the solubility entry in the series “solubility” was “poor”.
